# Published values gathered from unrelated publications.
# Compare with care: the assays were run in different laboratories.
# Dipeptidyl peptidase 2: Dipeptidyl peptidase 2 (Homo sapiens, UniProt Q9UHL4)
# PTGS2: Prostaglandin G/H synthase 2 (PTGS2, Homo sapiens, UniProt P35354)
# CASP7: Caspase-7 (CASP7, Homo sapiens, UniProt P55210)
Compound,target,effect on,mode,technique,concentration,inhibition [%]
N#Cc1ccc(NCCNCC(=O)N2N=CCC2C#N)nc1 (stereo not drawn),Dipeptidyl peptidase 2,enzyme activity,inhibitor,,100 µM,77
C1=Cc2ccccc2Nc2ccccc21,"Dihydrofolate reductase (folA, Escherichia coli, UniProt P0ABQ4)",enzyme activity,inhibitor,,1 mM,~87
CS(=O)(=O)c1ccc(-c2ncccc2-c2nc3ccccc3s2)cc1,PTGS2,enzyme activity,inhibitor,absorbance,10 µM,84.7
CC(=O)N[C@@H](CC(=O)O)C(=O)N[C@@H](CC(N)=O)C(=O)N[C@@H](CC(C)C)C(=O)N[C@H](C=O)CC(=O)O,CASP7,enzyme activity,inhibitor,,5 nM,8
C#Cc1n[nH]c2c(-c3cn(C(C)c4ccccn4)c(=O)[nH]c3=O)cc(F)cc12 (stereo not drawn),"Platelet-derived growth factor receptor beta (PDGFRB, Homo sapiens, UniProt P09619)",enzyme activity,inhibitor,,1 µM,6.6
NS(=O)(=O)c1ccc(-c2ncc(Cl)cc2-c2nc3ccccc3s2)cc1,PTGS2,enzyme activity,inhibitor,absorbance,10 µM,100
CCOC(=O)c1ccc(OC(=O)CCCCCNC(=N)N)cc1,CASP7,enzyme activity,inhibitor,,10 µM,1
CC(C)N1CCC[C@H]1CNC(=O)c1cn(C2CCCC2)c(=O)c2c1c1ccccc1n2C,"Neuropeptide Y receptor type 2 (NPY2R, Homo sapiens, UniProt P49146)",ligand displacement,,radioligand,10 µM,3
N=C(N)c1ccc2cc(OC(=O)c3ccc(N=C(N)N)cc3)ccc2c1,CASP7,enzyme activity,inhibitor,,10 µM,1
CC(C)C[C@H](NC(=O)[C@H](Cc1ccccc1)NC(=O)c1cnccn1)B(O)O,"Serine protease HTRA2, mitochondrial (HTRA2, Homo sapiens, UniProt O43464)",enzyme activity,inhibitor,,33 µM,< 5
CS(=O)(=O)c1ccc(-c2ncc(Cl)cc2-c2nc3ccccc3s2)cc1,PTGS2,enzyme activity,inhibitor,absorbance,10 µM,98
CN(C)C(=O)COC(=O)Cc1ccc(OC(=O)c2ccc(NC(=N)N)cc2)cc1,Dipeptidyl peptidase 2,enzyme activity,inhibitor,,10 µM,20
O=C(Nc1cccnn1)N1CCN([C@@H]2CCOc3cc(C(F)(F)F)ccc32)CC1,"Glucagon receptor (GCGR, Homo sapiens, UniProt P47871)",cell-free assay,,,20 µM,-1
CN(C)Cc1ccc(-c2nc3ccccc3s2)c(-c2cccc(O)c2)c1,PTGS2,enzyme activity,inhibitor,absorbance,10 µM,1
CCN(CC)CCCC[C@H](NC(=O)[C@H](CC(C)C)NC(=O)[C@H](C)NC(=O)[C@H](Cc1ccccc1)NC(=O)c1ccc(C(C)(C)C)cc1)C(=O)N[C@@H](CO)C(=O)OC,"5-hydroxytryptamine receptor 1B (Htr1b, Rattus norvegicus, UniProt P28564)",ligand displacement,,radioligand,10 µM,-11
Cn1cc(-c2cc(F)cc(N3CCn4c(cc5c4CCCC5)C3=O)c2CO)cc(Nc2ccc(N3CCN(C4COC4)CC3)cn2)c1=O,"Protein kinase C zeta type (PRKCZ, Homo sapiens, UniProt Q05513)",enzyme activity,inhibitor,,0.1 µM,-2
COc1cc(Nc2ncc(F)c(Nc3ccc4c(n3)NC(=O)C(C)(C)O4)n2)cc(OC)c1OC,"Serine/threonine-protein kinase pim-3 (PIM3, Homo sapiens, UniProt Q86V86)",binding,,competition with immobilised ligand,10 µM,38
Cc1ccc(-c2nc3ccccc3s2)c(-c2cccc(O)c2)c1,PTGS2,enzyme activity,inhibitor,absorbance,10 µM,29
Cn1cc(-c2cccc(N3CCc4c(sc5c4CC(C)(C)C5)C3=O)c2CO)cc(Nc2ccncn2)c1=O,"Dual specificity tyrosine-phosphorylation-regulated kinase 3 (DYRK3, Homo sapiens, UniProt O43781)",enzyme activity,inhibitor,,1 µM,6
COCc1c(-c2cc3cc(C)cc(OC)c3s2)c2c(N)ncnn2c1CN1CCNC(=O)C1,"Alpha-2B adrenergic receptor (ADRA2B, Homo sapiens, UniProt P18089)",ligand displacement,,radioligand,10 µM,34
CN(C)Cc1ccc(-c2nc3ccccc3s2)c(-c2ccc(O)cc2)c1,PTGS2,enzyme activity,inhibitor,absorbance,10 µM,0
